# Compounds with a hit are over-represented: about 1.7% of the library has one in this group of screens.
# LMPTP block: LMPTP phosphatase inhibitors, primary screen, biochemical, fluorescence intensity, uHTS. Low molecular weight phosphotyrosine protein phosphatase (Homo sapiens), P24666. recombinant LMPTP-A, OMFP fluorogenic substrate. inhibition, % at 20 µM. 0.22% of 360,000 active. AID 651560, 2012;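 active means compounds that cut the enzyme signal by at least half of the control window in the single-dose screen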
#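 test system = LMPTP-A | amount = 0.625 nM LMPTP-A final | reagent = fluorogenic phosphatase substrate OMFP at 400 µM final | incubation = 50 min at room temperature | benchmarks = no-enzyme low control, uninhibited high control | medium = Bis-Tris pH 6.0, DTT, detergent | signal = fluorescence intensity of OMFP turnover product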
# SUMO1-SIM PPI: modulators of SUMO1 protein-protein interactions, primary screen, biochemical, uHTS | inhibition, % at 20 µM | 0.33% of 360,000 active | Small ubiquitin-related modifier 1 (Homo sapiens), P63165 | SUMO1 binding to a labelled peptide, TR-FRET, 1 h; in the data active means inhibition above about 37%
# STEP inh: STEP phosphatase inhibitors, primary screen, biochemical, fluorescence intensity, uHTS. recombinant STEP, OMFP fluorogenic substrate. inhibition, % at 20 µM. 0.25% of 360,000 active. AID 588621, 2011;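 active means inhibition at 20 µM, scaled per plate between control wells, above about 37%, limit read from the data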
#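 System: isolated STEP enzyme; schedule: 20 min enzyme reaction at room temperature, protected from light; medium: Bis-Tris buffer pH 6.0, 2.5 mM DTT, 0.005% Tween 20; signal: fluorescence, 480/540 nm; dosing: single compound dose of 20 µM, 1% DMSO final; also added: OMFP substrate, 25 µM final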
# DNMT1 inh: human DNMT1 methyltransferase inhibitors, primary screen, biochemical, molecular beacon, fluorescence, HinP1I cleavage, uHTS | inhibition (reported as % activation of signal), % at 10 µM | 0.83% of 360,000 active; in the data active means inhibition above about 50%
# Scp-1 inhibitor: Scp-1 phosphatase inhibitors, primary screen, biochemical, colorimetric, uHTS. Carboxy-terminal domain RNA polymerase II polypeptide A small phosphatase 1 (Homo …. Recombinant Scp1, phosphopeptide, malachite green phosphate absorbance. inhibition, % at 20 µM. 0.88% of 340,000 active. AID 493091, 2011;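 active means inhibition above about 50% at 20 µM, limit read from the data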
#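 Assay system: SCP-1 catalytic fragment, aa 76-261 | Buffer or medium: Tris acetate buffer pH 5.5 with MgCl2 and Tween-20 | Compound: One concentration, 20 µM, with 1.0% DMSO | Also added: Phospho 17-mer peptide substrate | Signal: Absorbance at 630 nm | Incubation: 45 min enzyme reaction at room temperature | Measure: % inhibition of SCP-1 phosphate liberation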
# Numbers stand for hits; i = inactive; nt = not tested or not shown.
SMILES,LMPTP block,SUMO1-SIM PPI,STEP inh,DNMT1 inh,Scp-1 inhibitor
O=C(O)CC(c1cccc(O)c1)N1Cc2ccccc2C1=O (stereo unspecified),i,i,i,i,i
Cc1ccc(-c2cc(C(=O)Nc3ccccn3)c3ccccc3n2)o1,i,i,i,61,58
CCOC(=O)N1CCN(S(=O)(=O)c2ccc3c4c(cccc24)C(=O)N3)CC1,i,i,i,i,i
Cc1csc(NC(=O)CCn2c(=O)oc3ccccc32)n1,i,i,i,i,i
COc1ccc(N=Cc2cc(Cc3ccccc3Cl)cc([N+](=O)[O-])c2O)cc1OC,i,i,i,i,67.2
COc1cccc(C(=O)NC(=S)N2c3ccccc3CC2C)c1OC (stereo unspecified),i,42.8,i,i,i
COc1ccc(CCn2c(=N)c(C(=O)NCc3ccco3)cc3c(=O)n4ccccc4nc32)cc1,60,i,i,i,i
Cc1nc2ccccc2c(=O)n1/N=C/c1ccc(O)c(O)c1O,84,70,i,78,i
Cc1c(C(=O)OCCOC(C)C)[nH]c2c1C(=O)CC(c1ccco1)C2 (stereo unspecified),59,i,i,i,i
C/C(N)=C(/C#N)C(=O)CSc1nc2ccccc2c(=O)n1Cc1ccc(F)cc1,i,i,i,i,73
N#C/C(=C\c1coc2ccccc2c1=O)C(N)=S,i,i,i,i,i
COc1cc(C(=O)O)nc(OC)n1,i,i,i,i,i
FC(F)(F)Oc1ccccc1C(c1nnnn1C1CCCC1)N1CCN(C/C=C/c2ccccc2)CC1 (stereo unspecified),i,i,i,i,nt
Cc1noc(C)c1S(=O)(=O)Nc1ccc2c(c1)C(=O)N([C@H](C)CO)C[C@H](C)[C@@H](CN(C)Cc1ccc(C(=O)O)cc1)O2,i,i,i,i,i
CCCCCCCN1C(Nc2ccccc2)=NC[C@@H]1Cc1ccccc1,i,i,i,57.8,i
Cc1cc(C)c(S(=O)(=O)/N=C2/C=C(SCC(=O)O)C(=O)c3ccccc32)cc1C,i,84,i,i,i
O=C(O)c1cccc2c1-c1ccc(Cl)cc1C2=O,i,i,i,i,i
C[C@]12CCC[C@H](O1)c1c(cc3c(c1O)C(=O)c1c(O)cc(O)cc1C3=O)O2,i,i,i,i,i
O=C(O)C1Nc2c(O)cccc2C2C=CCC12 (stereo unspecified),74.4,i,i,102.9,70.9
O=C(Nc1nc(-c2ccco2)c(-c2ccco2)s1)c1ccc(F)cc1F,i,i,i,i,i
Cc1ccc(NC(=O)CN2C(=O)S/C(=C\c3ccc(-c4cccc(C(=O)O)c4C)o3)C2=O)cc1C,82,i,68,53,92
CCCCCCCCCCCCCCCC(O)C[N+](C)(C)CCO (stereo unspecified),i,i,i,i,82
CC1Cc2cc(/C(O)=C3/C(=O)C(=O)N(CC4CCCO4)C3c3ccco3)ccc2O1 (stereo unspecified),i,i,i,50,i
CCn1cc(C(=O)O)c(=O)c2cnc(N3CCN(C(=S)NC(=O)c4ccccc4)CC3)nc21,56,i,i,i,i
O=C(c1cccc(N2CCCC2=O)c1)N1CCN(c2cccc(Cl)c2)CC1,i,i,i,i,i
SMILES,LMPTP block,SUMO1-SIM PPI,STEP inh,DNMT1 inh,Scp-1 inhibitor
CC(=O)c1cccc(NC(=S)N2CCN(CCN3C(=O)c4cccc5cccc(c45)C3=O)CC2)c1,i,i,i,i,i
CC(C)c1ccc(NC(=O)Cc2ccc(NC3=NC4CS(=O)(=O)CC4S3)cc2)cc1 (stereo unspecified),i,i,i,i,i
C/C(CC1CC(COCC(C)C)OC1=O)=N\Nc1nc(-c2ccccc2)cs1 (stereo unspecified),i,i,i,i,i
N#C/C(=C/c1ccc(-c2ccc([N+](=O)[O-])cc2)o1)c1nnc(N2CCOCC2)n1-c1ccccc1,i,i,i,i,i
Cc1ccc(S(=O)(=O)N2CCOCC2)cc1C(=O)OCC(=O)Nc1ccc2[nH]c(=O)[nH]c2c1,i,82,i,i,i
CCOC(=O)C1CCN(S(=O)(=O)c2ccc3c(c2)CCCN3C(C)=O)CC1,i,i,i,i,i
COC(=O)c1c[nH]c2c1-c1cc(C(=O)OCc3ccccc3)n(S(=O)(=O)c3ccc(C)cc3)c1C(=O)C2=O,60,i,i,96,i
O=C1C(Nc2ccc(O)cc2)=C/C(=N/S(=O)(=O)c2cccs2)c2ccccc21,i,52,i,67,i
COc1cc2c(C#N)c(N3CCc4ccccc4C3)nc(N)c2c(N)n1,i,47,i,i,i
NCCCC(=O)O,i,i,i,i,i
Cc1cccc(NC(=O)c2cc(-c3cc(C)ccc3O)n[nH]2)c1,i,i,i,i,i
CC1=C(C#N)C(=O)NC(=O)/C1=C\c1ccc(-c2ccc(C)cc2[N+](=O)[O-])o1,i,i,i,i,i
CCC(C)Nc1nc(-c2ccc3c(c2)NC(=O)CO3)cs1 (stereo unspecified),48.3,i,i,i,i
O=C1c2ccccc2-c2onc3c(N4CCN(CCO)CC4)cc(N4CCN(C(=O)c5ccco5)CC4)c1c23,i,55.8,i,i,i
CCCCNc1c2c3c(cccc3n(C)c1=O)C(=O)c1ccccc1-2,i,i,i,192,i
Cc1ccc(S(=O)(=O)Nc2ccc3c(c2)CC(=O)N([C@H](C)CO)C[C@@H](C)[C@H](CN(C)S(=O)(=O)c2ccccc2)O3)cc1,i,i,i,i,i
CCCCCCCC[n+]1cccc2c3ccccc3ccc21,i,i,i,i,i
CC(C)OCCCNc1nc(-c2ccccc2)nc2ccccc12,55.7,i,i,i,i
C/C(=N\NC(=O)c1cc2ccccc2cc1O)c1cc2ccccc2o1,i,i,i,i,90
CCN1C(=O)/C(=C2\SC(=S)N(CCCOC)C2=O)c2ccccc21,i,i,i,i,i
Nc1c(C(=O)NCc2ccccc2)c2nc3ccccc3nc2n1CCCN1CCOCC1,i,43.4,i,i,i
CCN(CC)C(=O)c1[nH]cnc1C(=O)NCC(=O)OCc1ccccc1,i,i,i,i,i
COc1ccc(O)c(/C=N/NC(=O)c2ccc(OCc3cccc(Br)c3)cc2)c1,i,i,i,52,96
COc1cc2c(cc1/C=C/C(=O)O)OC(C)C2 (stereo unspecified),i,i,i,i,i
Cc1cc(OCC(=O)Nc2sc3c(c2C#N)CC(C)(C)NC3(C)C)c(C(C)C)cc1Cl,i,i,i,i,i
N=C1/C(=C/c2ccc(-c3cccc(C(=O)O)c3)o2)C(=O)N=C2SC=C(c3ccccc3)N12,89,46,64,100,68

# Bioassay records from PubChem BioAssay.
